Results published in ChEMBL document CHEMBL4513216, “Probing the Open Global Health Chemical Diversity Library for Multistage-Active Starting Points for Next-Generation Antimalarials” (ACS Infect Dis, 2020).

Test: Toxicity liver stage against HepG2, at 10uM
Format: cell-based
Set-up: test concentration 10 uM, cell line HepG2-A16-CD81EGFP
Conditions: human, HepG2-A16-CD81EGFP cells; read-out: INHIBITION
Procedure, shortened: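 Uninfected HepG2-A16-CD81EGFP cells, 3 × 10^3 per well, 1536-well, plated on prespotted compound at 10 μM final, parasite-free screening media added to match infected plates; puromycin 10 μM positive, DMSO 0.5% negative; run in parallel with 48 h PbLuc assay at 37 °C, 5% CO2; viability by CellTiter-Glo luminescence, normalized to controls.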

| SMILES | cytotoxicity at 10 µM |
| --- | --- |
| CN1C(=O)CC(N(C)Cc2nc3ccccc3c(=O)[nH]2)C1=O (stereo unspecified) | 7.61% |
| CN(C)c1ccc(C(=O)NCc2ccc(N3CCOCC3)cc2)cn1 | 6.03% |
| Cc1cc(NCc2ccc(CS(N)(=O)=O)cc2)nc(C)n1 | -7.2% |
| NC(=O)c1cc(C2CCCN(Cc3ccc4c(c3)OCCO4)C2)n[nH]1 (stereo unspecified) | -7% |
| CCCn1nc(-c2nc(Cc3ccc(OC)cc3)no2)ccc1=O | 0.0197% |
| Cc1cc(F)ccc1S(=O)(=O)N1CCN(C)Cc2ccccc21 | 4.06% |
| CS(=O)(=O)NCCC(=O)N1CCN(S(=O)(=O)c2ccc(Br)cc2)CC1 | -29.6% |
| O=C(CCn1ccccc1=O)Nc1ccc(F)c(Cl)c1 | 13.1% |
| CCCSCC(=O)Nc1ncn(CC(=O)NCc2ccccc2)n1 | 19.2% |
| Cc1cc(NC(=O)Cn2cc(C#N)c(=O)c3cc(Br)ccc32)no1 | 16.5% |
| CC1CN(C)c2ccccc2CN1C(=O)c1ccc[nH]1 (stereo unspecified) | -28.4% |
| Cc1cc(CN2CCC(C3CCN(CCc4ccccc4)C3)CC2)[nH]n1 (stereo unspecified) | 7.19% |
| Cc1ccc2c(c1)c(CNC(C)Cn1ccnc1)nn2C (stereo unspecified) | -6.14% |
| COCCC1(CO)CCCN(Cc2ccc(C(F)(F)F)cc2)C1 (stereo unspecified) | -153% |
| CS(=O)(=O)c1ncc(CN2CCN3CCCC3C2)n1CC1CCCCC1 (stereo unspecified) | -4.9% |
| CSc1ccc2cc(CN(C)CCCN(C)C)c(=O)[nH]c2c1 | -2.72% |
| CS(=O)(=O)NCC(=O)NCc1cccnc1-n1cnc2ccccc21 | 0.324% |
| CN1CCN(C[C@@H]2CN(C(=O)CCc3cn[nH]c3)C[C@@H]2CO)CC1 | -0.973% |
| Cc1nc(N)sc1C(=O)N[C@H]1CN(CCO)C[C@@H]1C1CC1 | 1.81% |

| SMILES | cytotoxicity at 10 µM |
| --- | --- |
| COc1c(F)ccc(C(=O)N2CC[C@H](CO)[C@@H](O)C2)c1F | -3.85% |
| Cc1cc2n(n1)CCN(c1nc(N)nc3c1CCNCC3)C2 | 7.04% |
| O=C(Cc1cc2c(cc1Cl)OCCO2)N1CC[C@H](CO)[C@H](O)C1 | 7.96% |
| O=C(NCC(F)(F)F)c1coc(COc2cccc(F)c2)n1 | -148% |
| CCc1nc2c(c(NCc3cc(-c4cccnc4)no3)n1)CCNCC2 | 0.811% |
| CNc1nc(N2CCN(C3CCCCC3)C(CCO)C2)nc2c1CCC2 (stereo unspecified) | -6.86% |
| OC[C@H]1CN(Cc2c(Cl)cccc2Cl)C[C@H]1CN1CCCCC1 | -140% |
| CN(CCO)Cc1nnc(C2CCN(C(=O)c3cc[nH]c3)CC2)n1C | 1.37% |
| Cc1ncsc1CN(Cc1ccccc1)Cc1ccncc1 | -4.45% |
| CCN(Cc1cc(F)ccc1Cl)C1CCS(=O)(=O)C1 (stereo unspecified) | 5.29% |
| CC(C)c1nccn1CCCNC(=O)c1ccc(-c2cncnc2)nc1 | 16.1% |
| COC(=O)c1cc(OCC2CCC2)cc(C(=O)N[C@@H]2CNCC[C@H]2O)c1 | -12% |
| COc1ccc(C(=O)N2CCCC2c2noc(C(C)C)n2)nn1 (stereo unspecified) | -4.01% |
| Cn1ccnc1CN1CCN(CC(=O)NCc2ccccc2F)CC1 | -22.1% |
| CCC1c2ccsc2CCN1C(=O)NCc1cc(C)on1 (stereo unspecified) | -10.2% |
| O=C(CCc1ccccn1)N1CCCC(n2cncn2)C1 (stereo unspecified) | -15.5% |
| O=C(c1cccc2cn[nH]c12)N1CCCC1c1noc(C2CC2)n1 (stereo unspecified) | -16.8% |
| Cc1nc(C2CCN(C(=O)c3cc(C4CC4)[nH]n3)CC2)no1 | -6.44% |
| Cn1c(C2CC2)nc2c1CCN(CCOc1cccc(F)c1)C2 | -13.1% |

| SMILES | cytotoxicity at 10 µM |
| --- | --- |
| Cn1c(C2CC2)nc2c1CCN(CC(=O)Nc1nccs1)C2 | -9.83% |
| CNC(=O)NC(=O)CCN1CCN(c2nccs2)CC1 | -11.1% |
| CS(=O)(=O)CCNC(=O)c1ccc(-c2ccco2)[nH]c1=O | -22.8% |
| Cc1nn(C)c(C)c1C1CCCN1CC(=O)Nc1nccs1 (stereo unspecified) | -21.6% |
| c1cnnc(N2CCCC(NCc3cccc4c3OCCCO4)C2)c1 (stereo unspecified) | -19.8% |
| CC(C)Oc1ncccc1CNC(=O)c1cc(C2CC2)on1 | -17.7% |
| COc1cc(C)nc(N2CCN(C(=O)c3ccoc3C)CC2)n1 | -21.8% |
| CC(C)c1n[nH]c(C2CN(C(=O)c3cccc4cn[nH]c34)CCO2)n1 (stereo unspecified) | -5.31% |
| CC(C)N1CC(C(=O)NCCOc2ccc3c(c2)OCO3)CC1=O (stereo unspecified) | -6.51% |
| O=C(NCCCn1ccnc1)N1CCN(c2cccs2)CC1 | -2.53% |
| CN1CC(=O)N(c2cnn(C)c2)CC12CCN(Cc1nccn1C)C2 (stereo unspecified) | -15.3% |
| CCO[C@H]1CO[C@@]2(CCCN(Cc3nc(C)cs3)C2)C1 | -9.75% |
| Cc1nc(C2CCCNC2)nc2c1CCCN2Cc1ccccn1 (stereo unspecified) | -2.76% |
| CN(C)C(=O)COC1COC2(CCN(CC3CCOCC3)CC2)C1 (stereo unspecified) | -113% |
| CC1c2ncc(COCC3CCOCC3)n2CCN1Cc1cccnc1 (stereo unspecified) | 5.95% |
| Cc1ccc(CN2CC[C@@H](N3CCOCC3)[C@@H]2Cc2cccnc2)o1 | 9.55% |
| Cn1ccc(C(=O)NC2CCC23CCN(CC2CCOCC2)CC3)c1 (stereo unspecified) | -149% |
| Cc1noc(C)c1CN1C(=O)[C@@H]2CC[C@H]1CN(Cc1nccs1)C2 | -0.626% |
